Hits are enriched below; roughly 3.3% of the tested compounds scored in any of these assays.
PRMT1 FP inh: PRMT1 methyltransferase inhibitors, primary screen, biochemical, fluorescence polarization; Protein arginine N-methyltransferase 1 (Homo sapiens), Q99873; recombinant PRMT1, activity-based probe fluorescence polarization; inhibition, % at 2.79 µM; hit rate 1.3% among 370,000;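 active = inhibition above about 21% made by adding two undisclosed values, limit read from the data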
SIAE inh: human SIAE inhibitors, primary screen, biochemical, fluorescence polarization, FP-Rh probe, 1536-well HTS; SIAE FP-Rh probe binding; inhibition, % at 9.66 µM; hit rate 0.69% among 370,000;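 active = inhibition above a cutoff: mean of compounds within the control limits plus 3 SD of those, cut at about 17% in these data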
LEDGF integ inh: blockers of LEDGF/p75-dependent integrase strand transfer – biochemical, TR-FRET, high throughput, primary screen; HIV-1 integrase (with human LEDGF/p75); TR-FRET IN-LEDGF/p75 DNA integration, Eu/Cy5; inhibition, % at 3.7 µM; hit rate 0.64% among 370,000; AID 743269, 2014;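 active = inhibition above the screen-wide mean plus 3 SD, cut at about 13% in these data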;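 also: signal is the Cy5 over europium emission ratio at 671 and 618 nm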
TDP2 inh: human TDP2 enzyme inhibitors, primary screen, biochemical, epi absorbance, recombinant enzyme | Tyrosyl-DNA phosphodiesterase 2 (Homo sapiens), O95551 | T5PNP hydrolysis, p-nitrophenol absorbance 415 nm | inhibition, % at 12.8 µM | hit rate 0.34% among 370,000 | AID 720702, 2013;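 active = inhibition above the mean of all tested compounds plus 3 SD, set per campaign, cut at about 25% in these data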
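Assay system: Recombinant human TDP2 | Quantity: 120 nM TDP2 per well | Incubation: 2 h at 37 °C | Signal: Epi absorbance | Evaluation: Percent inhibition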
MBD2 DNA inh: inhibitors of MBD2 binding to methylated DNA, primary screen, biochemical, TR-FRET, DNA-binding domain, human | hit rate 0.31% among 370,000 | inhibition, % at 4.4 µM | MBD2 binding to methylated oligonucleotide | Methyl-CpG-binding domain protein 2 (Homo sapiens), Q9UBB5; in the data active = inhibition above about 13%
Target sequence (Q9UBB5 whole entry, looked up, the tested form may be a part): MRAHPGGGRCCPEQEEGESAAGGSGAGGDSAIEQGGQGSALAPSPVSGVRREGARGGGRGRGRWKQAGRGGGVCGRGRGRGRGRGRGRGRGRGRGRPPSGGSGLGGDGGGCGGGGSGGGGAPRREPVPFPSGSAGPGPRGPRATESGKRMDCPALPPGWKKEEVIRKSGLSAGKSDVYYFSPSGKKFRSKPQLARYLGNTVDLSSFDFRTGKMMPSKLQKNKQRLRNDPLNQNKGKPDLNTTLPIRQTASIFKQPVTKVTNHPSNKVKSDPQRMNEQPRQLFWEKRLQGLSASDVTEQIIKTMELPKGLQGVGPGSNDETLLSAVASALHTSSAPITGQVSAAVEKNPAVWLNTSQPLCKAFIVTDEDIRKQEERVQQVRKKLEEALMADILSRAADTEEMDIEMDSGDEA
UHRF1 MBD2 ctr: UHRF1 methylated DNA binding inhibitors, primary screen, counter-screen for MBD2 inhibitor project, biochemical, TR-FRET, human UHRF1, single concentration; E3 ubiquitin-protein ligase UHRF1 (Homo sapiens), Q96T88; UHRF1 binding to methylated oligo; inhibition, % at 4.4 µM; hit rate 0.75% among 370,000;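 also: UHRF1 SRA domain binding a hemimethylated CpG hairpin DNA probe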
UHRF1 ctr MBD2: UHRF1 methylated DNA binding inhibitors, counter-screen for MBD2 inhibitor project, biochemical, TR-FRET, human UHRF1. shares compounds with MBD2 DNA inh. inhibition, % at 4.4 µM. UHRF1 binding to methylated oligonucleotide. hit rate 25% among 1,000;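 also: UHRF1 SRA domain binding a labeled hemimethylated CpG hairpin DNA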
MBD2 DBD conf: inhibitors of MBD2 binding to methylated DNA, confirmation, biochemical, TR-FRET, DNA-binding domain, human | shares compounds with MBD2 DNA inh | TR-FRET MBD2-DBD binding to methylated oligonucleotide | inhibition, % at 4.4 µM | hit rate 26% among 1,000 | AID 720531, 2013; in the data active = inhibition above about 14%
Large screens that a line does not name were inactive (follow-up assays come after a bar, where shown). Rule as the data show it, unless noted: active = inhibition above about 21%; inactive = the rest.

CCC1CCCCN1C(=O)COC(=O)c1cccs1 (stereo not drawn)	MBD2 DNA inh 17.3 | UHRF1 ctr MBD2 inactive | MBD2 DBD conf inactive
C[C@@H]1CCN(C2CC2)S(=O)(=O)c2c(cccc2N2CCC[C@@H]2C)O1	none
CC(C)(C)c1ccc(-c2nnc(SCC(=O)Nc3ccccc3-c3ccccc3)n2Cc2ccco2)cc1	none
COC(=O)[C@H](C)NC(=O)[C@@H]1CC=C[C@@H]2CCN(CCc3ccccc3)C(=O)[C@@H]21	none
CN(Cc1cn(Cc2cccc(Cl)c2)nn1)C1CN(Cc2cn(Cc3cccc(Cl)c3)nn2)S(=O)(=O)C1 (stereo not drawn)	MBD2 DNA inh 14.4 | UHRF1 ctr MBD2 inactive | MBD2 DBD conf inactive
CCOC(=O)c1c(NC(=O)C2CCCCC2)sc2c1CCN(C(C)C)C2	MBD2 DNA inh 16 | UHRF1 ctr MBD2 inactive | MBD2 DBD conf inactive
CCOC(=O)CSc1nc(C(C)C)nc2sc(C)c(C)c12	MBD2 DNA inh 45 | UHRF1 ctr MBD2 inactive | MBD2 DBD conf inactive
COC(=O)C[C@@H]1CC[C@H]2[C@H](COc3ccc(NC(=O)Nc4ccc(C#N)cc4)cc3C(=O)N2C)O1	none
CC1CCC(NC(=O)COC(=O)CSc2ccc(C(N)=O)cc2[N+](=O)[O-])CC1 (stereo not drawn)	none
CC(=O)Nc1ccc(NC(=O)C(C)OC(=O)C2(c3ccc(Cl)cc3)CCCC2)cc1 (stereo not drawn)	MBD2 DNA inh 19, UHRF1 MBD2 ctr 25 | UHRF1 ctr MBD2 inactive | MBD2 DBD conf inactive
O=C(O)C(Cc1c[nH]c2ccccc12)NS(=O)(=O)c1ccc2ccccc2c1 (stereo not drawn)	none
Cn1nnnc1SCC(=O)N1CCCc2ccccc21	none
O=C(O)CCN1C(=O)/C(=C/c2cccc(OCc3ccc(F)cc3)c2)SC1=S	none
CCOC(=O)CSc1nc2sc(C)c(C)c2c(=O)n1C	none
Cc1cc(NC(=O)Cc2cccs2)no1	MBD2 DNA inh 15.8, UHRF1 MBD2 ctr 28.9 | UHRF1 ctr MBD2 24.9 | MBD2 DBD conf 18.8
COC(=O)[C@]12C[C@H](CC(=O)NCc3cccc(C(F)(F)F)c3)C(=O)N(Cc3ccco3)C1=C[C@H](C(C)(C)C)O[C@@H]2C	none
O=C(NCc1ccncc1)C1CCC(=O)N(CCc2ccc(Cl)cc2)C1 (stereo not drawn)	MBD2 DNA inh 24, UHRF1 MBD2 ctr 49 | UHRF1 ctr MBD2 inactive | MBD2 DBD conf inactive
CCOC(=O)c1[nH]c2ccc(OC)cc2c1NC(=O)c1ccc(OC)c(OC)c1	MBD2 DNA inh 15 | UHRF1 ctr MBD2 inactive | MBD2 DBD conf inactive
CC(CCc1ccccc1)NC(=O)CN1CCN(Cc2ccc(Cl)cc2)C1=O (stereo not drawn)	MBD2 DNA inh 17 | UHRF1 ctr MBD2 inactive | MBD2 DBD conf inactive
COc1ccc(C(=O)OCC(=O)c2ccc[nH]2)cc1	MBD2 DNA inh 67 | UHRF1 ctr MBD2 inactive | MBD2 DBD conf inactive
CCCc1cc(=O)[nH]c2nnc(SCC(=O)Nc3cccc(NC(C)=O)c3)n12	MBD2 DNA inh 15.5 | UHRF1 ctr MBD2 inactive | MBD2 DBD conf inactive
Cn1c(Cc2cccs2)nnc1SCC(=O)Nc1ccc(OCc2ccccc2)cc1	none
COCC(=O)Nc1nc(-c2ccccc2)ns1	none
COC(=O)[C@H](CC(C)C)N(Cc1cn(CC2CCCCC2)nn1)S(=O)(=O)c1ccccc1Br	MBD2 DNA inh 17 | UHRF1 ctr MBD2 inactive | MBD2 DBD conf inactive
O=C(CCN1C(=O)/C(=C/c2ccccc2F)SC1=S)NCCCN1CCOCC1	none
Cc1cnc(NC(=O)c2cc(-c3ccccc3)nn2-c2ccccc2)s1	MBD2 DNA inh 25 | UHRF1 ctr MBD2 inactive | MBD2 DBD conf inactive
CCCn1c(N)c(N2CCCCC2)c(=O)n(CC(=O)Nc2ccc(OC(F)(F)F)cc2)c1=O	MBD2 DNA inh 18, UHRF1 MBD2 ctr 24 | UHRF1 ctr MBD2 inactive | MBD2 DBD conf inactive
Cc1cc(NC(=O)c2cccs2)no1	none
O=C(Cn1c(-c2cncs2)nc2ccccc21)NCc1cccs1	none
COC(=O)[C@H](CC(C)C)N(Cc1cn(CC2CCCCC2)nn1)S(=O)(=O)c1ccc(F)cc1Br	MBD2 DNA inh 19, UHRF1 MBD2 ctr 21 | UHRF1 ctr MBD2 inactive | MBD2 DBD conf inactive
S=c1nc(-c2ccccc2Cl)[nH][nH]1	none
C[C@@H]1CCC2[C@](C)(CO)[C@@H](O)CC[C@]2(C)[C@@]12CCC(CO)(CCO)O2 (stereo partly drawn)	MBD2 DNA inh 24.6 | UHRF1 ctr MBD2 inactive | MBD2 DBD conf inactive
COc1ccc(CC(=O)Nc2cccc(S(=O)(=O)N3CCCCC3)c2)cc1	MBD2 DNA inh 40 | UHRF1 ctr MBD2 inactive | MBD2 DBD conf inactive
Cc1ccc(C(=O)NCc2ccc3c(c2)OCO3)c(Cl)c1	MBD2 DNA inh 15, UHRF1 MBD2 ctr 22 | UHRF1 ctr MBD2 inactive | MBD2 DBD conf inactive
COc1ccccc1CN1CCCC(N2CCN(c3ccccc3OC)CC2)C1 (stereo not drawn)	none
CCN(CC)C(=O)CC[C@@H]1CC[C@]2(CCCN(C(=O)C3CCCCC3)C2)O1	none
CC1=C(C(=O)N(C)C)CC(CC(=O)NC(c2ccccc2)c2ccccc2)C(=O)N1Cc1ccc(F)cc1 (stereo not drawn)	MBD2 DNA inh 14, UHRF1 MBD2 ctr 24 | UHRF1 ctr MBD2 inactive | MBD2 DBD conf inactive
C=CC[C@@H](CC(=O)NCCO)C(=O)N[C@H](C)COC(=O)[C@@H](CC=C)Cc1ccc(F)cc1	MBD2 DNA inh 53.1 | UHRF1 ctr MBD2 inactive | MBD2 DBD conf inactive
CC(C)(C)n1nnnc1C(c1cccnc1)N1CCN(c2cccc(C(F)(F)F)c2)CC1 (stereo not drawn)	none
COc1ccc(N2CCN(C(=O)c3ccc4c(c3)CC(c3ccccc3)OC4=O)CC2)cc1 (stereo not drawn)	MBD2 DNA inh 13.6, UHRF1 MBD2 ctr 20.9 | UHRF1 ctr MBD2 inactive | MBD2 DBD conf inactive
Cc1ccc(C(=O)NCC(=O)OC2CCCCC2=O)cc1C (stereo not drawn)	none

Bioassay records as filed in PubChem BioAssay.
